Screens deposited in PubChem BioAssay by several laboratories.
The sample as a whole holds a higher share of hits than the screen did.
Hsp70 act: Hsp70 transcriptional activators, primary screen, cell-based, HeLa, Hsp70 promoter luciferase, luminescence, 10 µM; HeLa Hsp70 promoter luciferase reporter; scaled: vehicle 0, proteasome-inhibitor control 100%; activation, % at 10 µM; hit rate 0.04% among 200,000; AID 1203, 2008;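 active = activation above the mean across all tested compounds plus 3 SD, cutoff set per campaign, cut at about 5.5% in these data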
HSF1 activator: HSF-1 activators, primary screen, NIH3T3-HGL cells, MG132 stress, luminescence, single point | NIH3T3-HGL HSF-1 luciferase reporter, 8 h; 100% = twice DMSO control signal | activation, % at 9 µM | hit rate 1.7% among 300,000 | AID 504408, 2011;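 active = mean replicate activation of at least 50% with a set share of replicates each reaching 50%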
HSF1 inhib: HSF1 inhibitors in luciferase reporter cells, primary screen, cell-based, NIH3T3, luminescence; NIH3T3-HGL HSE-luciferase, MG132-induced, luminescence 8 h; hits give low values; AID 2098, 2009; activity change, negative = inhibition, % at 7.5 µM (by protocol); hit rate 0.77% among 300,000;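 active = more than half of replicate wells show activity change below -50%, luminescence cut by over half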;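 also: luciferase reports HSF-1 transcriptional activity via heat shock element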
L major viab: Leishmania major promastigote growth inhibition, primary screen; Leishmania major promastigotes, resazurin fluorescence viability; inhibition, % at 10 µM; hit rate 9% among 200,000; AID 1063, 2008; in the data active = inhibition above about 50%;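 also: promastigotes grown with compound for 44 hours at 28 °C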
T cruzi repl: inhibitors of intracellular T. cruzi growth, primary screen, luminescence, NIH3T3 host cells | T. cruzi beta-gal in NIH3T3, 90 h | inhibition, % (concentration not given with the values) | hit rate 1.4% among 300,000 | AID 1885, 2009;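 active = mean inhibition across valid replicates above about 55%, limit read from the data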;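 also: signal also drops with host cell toxicity which is not excluded here; higher percent means less beta-gal luminescence so fewer parasites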
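System: NIH/3T3 fibroblasts plus reporter T. cruzi. Medium: DMEM plus 2% FBS. Probe or stimulus: 5000 reporter trypomastigotes per well. Compound: single 50 nL compound addition per well in DMSO. Incubation: co-culture of at least 90 h after 3 h attachment. Detection: GalScreen β-gal luminescence, detergent lysis, 60 min. Evaluation: parasite load inhibition, %.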
Hits are given with their value; . = inactive; ? = inconclusive; / = no result shown.

SMILES	Hsp70 act	HSF1 activator	HSF1 inhib	L major viab	T cruzi repl
Cc1cc(C)cc(OCCNC(=O)CCc2ccccc2)c1	/	.	.	/	.
COC(=O)c1c(NC(=O)c2ccccc2)sc(C(=O)c2ccccc2)c1C	.	.	.	.	.
COc1ccc(-c2csc(/C(C#N)=C\c3ccc(OC)c([N+](=O)[O-])c3)n2)cc1	.	.	.	91	.
O=C(Cn1c(=O)oc2cc(S(=O)(=O)N3CCc4ccccc43)ccc21)NC1CCCC1	.	.	.	99	.
COC(=O)c1ccc(NC(=S)N2CCN(Cc3ccccc3)CC2)cc1	.	.	.	.	.
COc1ccc(-c2cc(=O)oc3c(C)c(OC(C)C(C)=O)ccc23)cc1 (stereo not given)	/	.	.	/	.
COc1ccc(N2CCN(C(=O)CCCN3C(=O)c4cccc5cccc(c45)C3=O)CC2)cc1	.	.	.	98.4	74.8
CC(C)(C)C1CCC(=NNC(=O)c2cc3c(s2)CCCC3)CC1 (stereo not given)	.	.	.	.	.
CCc1cc2c3c(c1)C1(C(=O)N3C(C)(C)C=C2C)C(C#N)=C(N)Oc2[nH]c(=O)[nH]c(=O)c21 (stereo not given)	.	.	.	.	.
COc1ccc2cc(Br)ccc2c1CC(=O)NCCCN1CCOCC1	/	.	.	/	.
C=C1CCC[C@]2(C)C[C@H]3OC(=O)C(CNC(CC)CO)[C@H]3CC12 (stereo not given in full)	/	142	.	/	.
O=C(OCC(=O)C12CC3CC(CC(C3)C1)C2)c1ccccn1	/	.	.	/	.
Nc1nnc(SCC(=O)NN2C(=O)NC3(CCCCC3)C2=O)s1	.	.	.	60.2	.
CCC(COC)NC(=O)CCc1nnc(Cc2cccc(C(F)(F)F)c2)o1 (stereo not given)	.	54.2	.	.	.
CN1CCN(CCC(=O)Nc2ccc(OCc3ccccc3)cc2)CC1	.	.	.	82	.
CCN(CCO)c1ccc(N=Nc2cc(C)[nH]n2)cc1	/	.	.	/	.
CN(C)CCCNC(=O)COc1ccc(Br)cc1Cl	.	.	.	91.4	.
COc1nc(Cl)cn(-c2ccc(C)cc2)c1=O	.	.	.	.	.
Cc1ccc(NC(=S)NC2CCN(Cc3ccccc3)CC2)cc1C	.	.	.	94	.
O=C(Nc1ccc(F)c(Cl)c1)C1CC2CCC1C2 (stereo not given)	/	70.0	.	/	.
C(=C\c1ccccc1)/CN1CCN(c2ncnc3c2oc2ccccc23)CC1	.	.	.	57.4	.
Cc1onc(-c2ccccc2)c1C(=O)N1CCCCCC1	/	.	.	/	.
Cc1ccc(N2CCN(C(=O)N3CCCC3)CC2)cc1Cl	.	.	.	.	.
CC(C)CN(C(=O)c1ccc(S(=O)(=O)N2CCOCC2)cc1)C1CCS(=O)(=O)C1 (stereo not given)	/	.	.	/	.
COc1cc(NS(=O)(=O)c2ccc(Br)cc2)c(OC)cc1NC(=O)c1ccco1	.	.	.	91	.
SMILES	Hsp70 act	HSF1 activator	HSF1 inhib	L major viab	T cruzi repl
N#Cc1c(N)nc2c3c(sc(=N)c2c1N)NC(=O)CC3c1c(F)cccc1Cl (stereo not given)	.	.	.	99.7	.
Cc1cccc(C)c1NC(=O)CSc1nnc(Cn2nnc(-c3ccccc3)n2)n1-c1ccccc1	.	74.1	.	.	.
Cc1ccnc(SCC(=O)Nc2sc3c(c2C#N)CCCC3)n1	.	.	.	.	.
CCOc1ccc(S(=O)(=O)N(CC)CC)cc1NS(=O)(=O)c1ccc(F)c(F)c1F	.	.	.	60.0	.
COc1ccccc1Sc1nc(-c2ccccn2)ncc1OC	.	.	.	83	.
Cc1cc(C)cc(OCCCCCNCCO)c1	.	.	.	51.6	.
Cc1ccc(S(=O)(=O)N2CCN(C(=O)c3ccc4nc[nH]c4c3)CC2)cc1	/	.	.	/	.
CCN1C(=O)/C(=C/c2nc3ccccc3c(=O)n2-c2ccccc2)c2ccccc21	.	.	.	71	.
O=C(Nc1ccc(S(=O)(=O)N2CCOCC2)cc1)c1cc([N+](=O)[O-])ccc1Cl	/	?	.	/	.
O=C(CSc1n[nH]c(=O)n1C1CC1)NCc1ccccc1Cl	.	.	.	.	.
